Source: PubChem
WT yeast gro inh: growth inhibition of WT yeast, mitochondrial fusion screen; mitochondrial fusion phenotypic screen, WT strain; inhibition, % at 10 µM; 190,000 tested, 2.1% active; in the data active = inhibition above about 58%; tested in S. cerevisiae
bCat nuc transl: alters nuclear translocation of beta-catenin in HeLa cells | immunofluorescence imaging | nuclear translocation activity, % at 5 µM | 190,000 tested, 0.3% active | AID 1665;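 active = nuclear translocation activity above 50% at 5 µM, with a well cell count of 50 or more; inconclusive = wells under 50 cells across six images, flagged as toxic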;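 also: per-cell ratio of nuclear to cytoplasmic median beta-catenin stain intensity; plate controls were DMSO negative control for no effect and GSK-3 inhibitor IX positive control for full effect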
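System: HeLa cells, endogenous beta-catenin; compound dosing: 5 µM primary single dose, 0.1% DMSO, 0.02–20 µM confirmation series; incubation: 24 h compound exposure at 37°C, 5% CO2; signal: beta-catenin immunofluorescence imaging with DAPI; evaluation: % activation, nuclear-to-cytoplasmic median beta-catenin signal ratio per cell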
Cl transport mod: KCC2 (human) Cl- transport modulation; Q9H2X9; KCC2 cells, thallium flux FluoZin-2 fluorescence; B-score of Tl+ flux slope (higher = more flux/activation; lower = inhibition) at 10 µM; 190,000 tested, 2.2% active; AID 1456;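 active = thallium flux slope and its plate-corrected score both differing from the plate sample mean at a set confidence after two filtering rounds, in either direction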;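 also: slope of fluorescence scaled to starting intensity during 10 to 20 s after thallium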
Target sequence (Q9H2X9 whole entry, looked up): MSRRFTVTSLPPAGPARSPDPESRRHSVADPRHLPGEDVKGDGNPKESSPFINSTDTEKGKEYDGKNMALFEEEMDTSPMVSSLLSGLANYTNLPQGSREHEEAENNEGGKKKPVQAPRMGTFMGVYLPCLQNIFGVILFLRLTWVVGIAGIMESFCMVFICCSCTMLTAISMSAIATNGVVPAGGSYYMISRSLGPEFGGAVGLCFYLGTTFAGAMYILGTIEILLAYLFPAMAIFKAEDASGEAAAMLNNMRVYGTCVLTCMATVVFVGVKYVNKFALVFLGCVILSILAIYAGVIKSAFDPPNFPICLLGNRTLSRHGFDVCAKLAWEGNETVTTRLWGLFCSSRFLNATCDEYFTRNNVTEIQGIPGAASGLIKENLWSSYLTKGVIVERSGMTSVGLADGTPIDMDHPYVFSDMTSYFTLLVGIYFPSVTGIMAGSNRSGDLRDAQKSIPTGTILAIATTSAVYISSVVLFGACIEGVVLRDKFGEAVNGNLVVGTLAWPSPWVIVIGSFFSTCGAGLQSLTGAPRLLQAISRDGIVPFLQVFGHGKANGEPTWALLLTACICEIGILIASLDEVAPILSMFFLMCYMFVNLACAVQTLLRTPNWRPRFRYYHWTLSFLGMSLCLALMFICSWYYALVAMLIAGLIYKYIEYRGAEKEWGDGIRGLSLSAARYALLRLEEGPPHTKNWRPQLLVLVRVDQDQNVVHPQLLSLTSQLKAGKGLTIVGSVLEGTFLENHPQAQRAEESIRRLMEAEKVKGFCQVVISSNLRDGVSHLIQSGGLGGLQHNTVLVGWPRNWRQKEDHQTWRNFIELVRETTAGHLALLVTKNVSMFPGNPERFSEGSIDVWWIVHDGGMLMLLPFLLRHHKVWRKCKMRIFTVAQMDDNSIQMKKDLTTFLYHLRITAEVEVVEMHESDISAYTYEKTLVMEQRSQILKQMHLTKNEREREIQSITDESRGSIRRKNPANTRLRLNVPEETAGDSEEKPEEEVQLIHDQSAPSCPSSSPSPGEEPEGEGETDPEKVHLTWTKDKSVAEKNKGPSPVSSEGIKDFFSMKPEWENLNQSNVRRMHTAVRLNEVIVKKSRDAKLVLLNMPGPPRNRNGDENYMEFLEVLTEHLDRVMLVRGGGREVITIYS
MT stabilize HCS: microtubule stabilization, imaging screen | 200,000 tested, 0.83% active | AID 2205 | HeLa tubulin immunostaining HCS, 24 h; share of cells brighter than vehicle mean+2SD | % tubulin-high responders, % at 10 µM;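 active = plate Z-score above 3 for both tubulin-high and condensed-nucleus cell shares, with cell loss under 80%, at 10 µM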;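 also: anti alpha tubulin signal scored within the nucleus-defined area of each cell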
Pf gamet viab: P. falciparum stage V gametocyte viability inhibition. P. falciparum stage V gametocytes, ATP luminescence, 24 h. inhibition, % at 10.9 µM. 150,000 tested, 0.065% active;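 active = inhibition above the mean plus 3 SD of compounds within the control limits, set per campaign, cut at about 38% in these data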;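 also: 0% = DMSO wells and 100% = medium only without gametocytes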
KCC2 secondary: KCC2 (human) modulation, secondary assay; shares compounds with Cl transport mod; HEK293-KCC2, thallium flux, FluoZin2 fluorescence; stronger effect = higher value; normalised thallium flux (F/F0 slope) at 10 µM; 3,700 tested, 15% active;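 active = thallium flux slope above the same plate's solvent-only control mean plus 3 SD; inconclusive = the two replicate wells disagree; inactive = no significant difference from solvent-only control wells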
KCC2 bumet counter: bumetanide-insensitive thallium flux in KCC2 cells with ouabain, counter-screen; HEK293-KCC2 + bumetanide/ouabain, thallium flux FluoZin2; stronger effect = higher value; normalized thallium flux at 10 µM; 3,700 tested, 49% active; shares compounds with Cl transport mod;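 active = thallium entry rate above the same plate's blocked-transporter control wells by more than 3 SD; inconclusive = the two repeat wells disagree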;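 also: raw slope of fluorescence over initial fluorescence between 10 and 20 s after thallium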
KCC2 secondary2: KCC2 (human) modulation, second secondary assay | normalized thallium flux at 10 µM | shares compounds with Cl transport mod | HEK293-KCC2, thallium flux FluoZin2 fluorescence; actives lie on both sides; F/F0 rise rate, 10–20 s post-thallium | 3,700 tested, 23% active;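 active = thallium flux slope more than 3 SD above or below the plate's solvent-only control mean, mostly below; inconclusive = the two repeat wells disagreed; inactive = no significant shift from solvent-only controls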;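 also: raw slope with 0.1% DMSO as baseline and bumetanide as block control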
HEK293 Tl flux: acts in parental HEK cells, KCC2 counter-screen; shares compounds with Cl transport mod; HEK293 parental cells, thallium flux FluoZin2, ouabain; baseline-ratio fluorescence slope, 10–20 s after thallium; thallium flux rate (normalised fluorescence) at 10 µM; 3,700 tested, 46% active; AID 1716;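 active = thallium flux rate significantly above the same plate's solvent-only control wells, beyond their mean plus 3 SD; inconclusive = the two replicate wells gave conflicting results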
KCC2 retest ouab: KCC2 (human) modulation, ouabain retest | shares compounds with Cl transport mod | HEK293-KCC2, thallium flux FluoZin2 fluorescence; bidirectional: low = inhibitor, high = activator | raw Tl+ flux slope (below DMSO = inhibition, above = activation) at 10 µM | 3,700 tested, 48% active | AID 1717;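 active = thallium flux slope beyond 3 SD from same-plate DMSO control mean in most replicates, usually higher, sometimes lower; inconclusive = repeat tests gave conflicting results; inactive = no significant difference from controls in most replicates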;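 also: slope of initial-normalized fluorescence between seconds 10 and 20 after thallium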
HEK counter2: parental HEK flux effect, counter-screen 2 | shares compounds with Cl transport mod | HEK293 parental, thallium flux FluoZin-2 fluorescence slope | thallium flux slope at 10 µM | 3,700 tested, 33% active | AID 1718;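 active = thallium flux slope above the same plate's solvent-control mean plus 3 SD in both duplicate wells; inconclusive = duplicate wells that disagreed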;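 also: run without ouabain in cells lacking the KCC2 cotransporter; slope of fluorescence scaled to its starting value between 10 and 20 s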
The depositor's hits bear a star; u = inconclusive; x = not tested or not shown. A selection: hits, their analogues and other compounds. The true share with any hit is near 4%.

SMILES	WT yeast gro inh	bCat nuc transl	Cl transport mod	MT stabilize HCS	Pf gamet viab	KCC2 secondary	KCC2 bumet counter	KCC2 secondary2	HEK293 Tl flux	KCC2 retest ouab	HEK counter2
O=C(Nc1cc(C(F)(F)F)ccc1Cl)C(Sc1nnc(-c2cccs2)o1)c1ccccc1 (stereo not given)	6	0	0.082	6	6	x	x	x	x	x	x
Cc1ccc(OCC(=O)NNC(=O)CSc2ncnc3sc(C)c(C)c23)cc1	-7	1	13*	3	-43	0.012	0.016*	0.035	0.02*	0.029*	0.013*
O=C1OC(Nc2ccc(F)cc2F)c2ccccc21 (stereo not given)	2	-8	x	3	-8	0.0066	0.005	0.027	0.0077	0.019	0.011
Cc1ccc(C(=O)NNC(=O)CSc2nnc3c(n2)[nH]c2ccc(C)cc23)cc1	-23	-1	5.4*	3	x	0.0065	0.0043	0.032	0.0073	0.018	0.011
Cc1cc(SCC(=O)c2cc(C)n(C)c2C)nc2ccccc12	3	0	0.22	7	-21	x	x	x	x	x	x
O=C(CN1CCN(S(=O)(=O)c2ccc(Cl)cc2)CC1)Nc1ccc2c(c1)CCC2	33	-1	-0.59	3	18	0.0054	0.005	0.028	0.0077	0.018	0.011
O=S(=O)(Nc1cc(Sc2cccc3cccnc23)c(O)c2ccccc12)c1ccccc1	47	0	48*	3	24	0.035*	0.08*	0.044*	0.049*	0.058*	0.015*
O=C(NCC1CCCCC1)c1ccc(F)cc1Cl	x	x	x	x	-18	x	x	x	x	x	x
O=C1c2ccccc2-c2cccc(NS(=O)(=O)c3ccc(C(F)(F)F)cc3)c21	22	0	x	1	5	u	0.076*	u	0.023*	0.039*	0.016*
CCn1c(CNC(=O)COc2ccc(C(C)C)cc2)nnc1SCC(=O)Nc1cc(F)ccc1C	-22	1	x	3	x	0.0081	0.0064	0.035	u	0.017*	0.012
COc1ccc2c(c1)O[C@@H](c1cccc(C(F)(F)F)c1)[C@H](O)C2=O	8	x	8.8*	3	x	0.0078	0.0093*	0.031	0.011*	u	u
Cc1ccc(C(C(=O)Nc2ccc3c(c2)OCO3)N(C)C(=O)Cc2c[nH]c3ccccc23)cc1 (stereo not given)	30	-6	-0.11	2	-7	x	x	x	x	x	x
Cc1ccc(-n2c(Cl)c(Cl)nc(Cl)c2=O)cc1	62	0	-1.7	3	x	x	x	x	x	x	x
O=C(COc1ccccc1)NNc1c2ccccc2nc2ccccc12	42	0	-3.3	1	-11	x	x	x	x	x	x
CCOC(=O)c1nc2ccccc2c(=O)[nH]1	x	-4	x	x	-10	x	x	x	x	x	x
Cc1ccc(C)c(NC(=O)c2nc(-c3ccccc3)n(-c3ccccc3)n2)c1	18	0	-0.64	2	7	x	x	x	x	x	x
CCCCC(NC(C)=O)c1nc2ccccc2n1CCCC (stereo not given)	15	-1	6*	4	x	0.0056	0.0041	0.029	u	0.019	0.0098
COc1cc(/C=C(/C#N)C(=O)Nc2ccc(C)cc2)ccc1Oc1nc(Cl)ncc1F	-3	7	0.0024	4	-9	x	x	x	x	x	x
Cc1cccc(C)c1Nc1nnc(SCC(=O)NC(=O)c2cccn2C)s1	6	0	-4.7*	2	-13	0.0071	0.0048	0.028	0.0047*	0.014*	0.0082
Cc1ccccc1-c1nc(CS(=O)(=O)CC(=O)NCc2ccccc2)c(C)o1	9	-2	-5*	3	x	0.0053	0.0049	u	0.0073	u	0.011
Cc1cccc(NC(=S)NNC(=O)c2ccccc2OC(F)F)c1	10	2	13*	3	x	0.0091	0.026*	0.03	0.012*	u	0.011*
CC(C)Nc1oc(Cc2cccc3ccccc23)nc1C#N	5	-2	-4.5*	4	x	0.0068	0.0055	u	u	0.014*	0.011
CCOc1ccc(-n2c(C)nc(O)c2N=Nc2ccccc2)cc1	-9	-2	1.5	3	x	x	x	x	x	x	x
Cc1cc(C)cc(-n2cccc2/C=C2/C(=N)N3C(=NC2=O)SN=C3S(C)(=O)=O)c1	10	-2	-3.7	5	2	x	x	x	x	x	x
O=C(Cn1cnc2c(nnn2-c2ccccc2)c1=O)NCCc1ccccc1	-11	-1	-4.3*	2	x	0.007	0.0051	0.023*	0.0073	0.014*	0.01
SMILES	WT yeast gro inh	bCat nuc transl	Cl transport mod	MT stabilize HCS	Pf gamet viab	KCC2 secondary	KCC2 bumet counter	KCC2 secondary2	HEK293 Tl flux	KCC2 retest ouab	HEK counter2
O=C(O)/C(=C\c1ccc(Cl)c([N+](=O)[O-])c1)c1ccc(S(=O)(=O)N2CCCCC2)s1	-2	1	-7.8*	2	x	0.0087	0.0063	0.03	0.0072	0.011*	0.011
CCOC(=O)c1c(NS(C)(=O)=O)sc2c1CCC(C)C2 (stereo not given)	10	-7	23*	1	-27	0.02*	0.059*	0.038	0.028*	0.052*	0.014*
CCN=c1scc(-c2ccc(F)cc2)n1/N=C/c1ccccn1	48	3	-5.7*	5	-19	0.0052	0.0044	0.023*	u	0.014*	0.011
CCn1c(O)c(N=NC(=O)c2cccs2)c2ccccc21	15	-4	8.8*	2	17	u	0.029*	0.032	0.013*	0.027*	0.011*
CC(C)COc1nc2ccccc2nc1C(C#N)C(=O)NC1CCCCC1 (stereo not given)	5	x	x	1	-51	0.0093	0.0058	0.03	0.0073	0.018	0.012
O=C(O)CSc1ncnc2sc3c(c12)CCC3	18	0	7.8*	2	-16	0.016*	0.035*	0.031	0.016*	0.037*	0.012*
Cc1cccc(CCN2CCN=C2Nc2ccccc2)c1	x	x	x	x	-6	x	x	x	x	x	x
Cc1ccc2c(Cl)cc(Cl)c(OCC(=O)Nc3cc(S(=O)(=O)N(C)C)ccc3C)c2n1	32	1	-0.98	4	x	x	x	x	x	x	x
COc1ccc([C@H]2CC(=O)C=C(c3ccc(Oc4ccccc4)cc3)C2)cc1OC	x	x	x	x	2	x	x	x	x	x	x
Cc1ccc(C(=O)NN2C(=O)/C(=C/c3cn(C)c4ccccc34)SC2=S)cc1	0	-2	-3.7*	11	-9	0.0046*	0.0039	0.026*	0.0051*	0.025*	0.0089
CC1CCC(C(C)C)C(OC(=O)Cn2c(-c3ccc(Cl)cc3)[n+](C)c3ccccc32)C1 (stereo not given)	x	0	0.96	x	-5	x	x	x	x	x	x
